Measured values published in ChEMBL document CHEMBL1123109, “Alkyl esters of 3-adenin-9-yl-2-hydroxypropanoic acid: a new class of broad-spectrum antiviral agents” (1985).
≈ marks a conversion by molar mass, not a printed value.

Columns and labels:
Assay type in all cases: functional
[1] = tested on: Vesicular stomatitis virus; test: Inhibition of Vesicular stomatitis virus induced cytopathicity in BALB/3T3 cells.; conditions: in Mus musculus
Procedure, shortened: (§1)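 Vesicular stomatitis virus was inoculated at 100 CCID50 (100× the dose infecting 50% of cells) in each cell type: human embryonic skin-muscle fibroblasts, LR-strain trisomy-21 fibroblasts, HEp-2, CV-1, BS-C-1, Balb/3T3, RK13, human kidney, HeLa and Vero. CPE was read at 1–2 days in every cell type, once complete in untreated infected controls. The MIC is the concentration giving a 50% reduction in cytopathogenicity.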

[2] = tested on: Vesicular stomatitis virus; test: Inhibition of Vesicular stomatitis virus induced cytopathicity in BS-C-1 cells.; procedure, shortened: as §1
[3] = tested on: Vesicular stomatitis virus; test: Inhibition of Vesicular stomatitis virus induced cytopathicity in CV-1 cells.; procedure, shortened: as §1
[4] = tested on: Vesicular stomatitis virus; test: Inhibition of Vesicular stomatitis virus induced cytopathicity in E6SM cells.; procedure, shortened: as §1
[5] = tested on: HK; test: Minimum inhibitory concentration which is required to reduce virus-induced cytopathogenicity by 50% against Vesicular stomatitis virus in human kidney,; procedure, shortened: as §1
[6] = tested on: Vesicular stomatitis virus; test: Inhibition of Vesicular stomatitis virus induced cytopathicity in HEp-2 cells.; procedure, shortened: as §1
[7] = tested on: Coxsackievirus B4; test: Inhibition of Coxsackie B4 virus induced cytopathicity in HeLa cells.; conditions: Enterovirus B
[8] = tested on: Vesicular stomatitis virus; test: Inhibition of Vesicular stomatitis virus induced cytopathicity in HeLa cells.; procedure, shortened: as §1
[9] = tested on: HeLa; test: Cytotoxic concentration against HeLa cells.; conditions: Homo sapiens
Procedure, shortened: (§2)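 Uninfected cells were incubated with compound for the same duration as the matching antiviral assay. The minimum cytotoxic concentration is the lowest one causing a microscopically detectable change in normal cell morphology.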

[10] = tested on: PRK; test: Cytotoxic concentration against PRK cells.; conditions: Oryctolagus cuniculus; procedure, shortened: as §2
[11] = tested on: Human alphaherpesvirus 1; test: Inhibition of HSV-1 induced cytopathicity in PRK cells.
[12] = tested on: Vaccinia virus; test: Inhibition of Vaccinia virus induced cytopathicity in PRK cells.; conditions: Orthopoxvirus vaccinia
[13] = tested on: Vesicular stomatitis virus; test: Inhibition of Vesicular stomatitis virus induced cytopathicity in PRK cells.
[14] = organism: Oryctolagus cuniculus; test: Inhibitory effects on DNA, RNA, and Protein synthesis in rabbit kidney cells was evaluated for incorporation of [4,5-3H]leucine; conditions: read-out: ID50 (the source's name)
[15] = organism: Oryctolagus cuniculus; test: Inhibitory effects on DNA, RNA, and Protein synthesis in rabbit kidney cells was evaluated for incorporation of [5-3H]-Urd; conditions: read-out: ID50 (the source's name)
[16] = tested on: Vesicular stomatitis virus; test: Inhibition of Vesicular stomatitis virus induced cytopathicity in RK13 cells.; procedure, shortened: as §1
[17] = tested on: Vesicular stomatitis virus; test: Inhibition of Vesicular stomatitis virus induced cytopathicity in T-21 cells.; procedure, shortened: as §1
[18] = tested on: Vero; test: Cytotoxic concentration against Vero cells.; conditions: Chlorocebus sabaeus; procedure, shortened: as §2
[19] = tested on: Sindbis virus; test: Inhibition of Sindbis virus induced cytopathicity in vero cells.
[20] = tested on: Vesicular stomatitis virus; test: Inhibition of Vesicular stomatitis virus induced cytopathicity in Vero cells.; procedure, shortened: as §1
[21] = tested on: Measles morbillivirus; test: Inhibition of Measles virus induced cytopathicity in vero cells.
[22] = tested on: Human respirovirus 3; test: Inhibition of parainfluenza virus-3 induced cytopathicity in vero cells.
[23] = tested on: Mammalian orthoreovirus 1; test: Inhibition of Reo virus-1 induced cytopathicity in vero cells.
[24] = tested on: Poliovirus 1; test: Inhibition of polio virus 1 induced cytopathicity in HeLa cells.; conditions: Enterovirus C
[25] = organism: Oryctolagus cuniculus; test: Inhibitory effects on DNA, RNA, and Protein synthesis in rabbit kidney cells was evaluated for incorporation of [methyl-3H]dThd]; conditions: read-out: ID50 (the source's name)
[26] = tested on: HK; test: Minimum inhibitory concentration which is required to reduce virus-induced cytopathogenicity by 50% against Vesicular stomatitis virus in human kidney (HK) cells; procedure, shortened: as §1

Structure (SMILES)	MIC [1] [µg/mL]	MIC [2] [µg/mL]	MIC [4] [µg/mL]	MIC [6] [µg/mL]	MIC [7] [µg/mL]	MIC [8] [µg/mL]	MCC [9] [µg/mL]	MCC [10] [µg/mL]	MIC [11] [µg/mL]	MIC [12] [µg/mL]	MIC [13] [µg/mL]	IC50 [14] [µg/mL]	IC50 [15] [µg/mL]	MIC [16] [µg/mL]	MCC [18] [µg/mL]	MIC [19] [µg/mL]	MIC [20] [µg/mL]	MIC [21] [µg/mL]	MIC [22] [µg/mL]	MIC [23] [µg/mL]	also measured
CCCCOC(=O)C(O)Cn1cnc2c(N)ncnc21 (stereo not drawn)	200 (≈ 716 µM)	150 (≈ 537 µM)	7 (≈ 25.1 µM)	2 (≈ 7.16 µM)	> 400	15 (≈ 53.7 µM)	400	200	> 200	3 (≈ 10.7 µM)	3 (≈ 10.7 µM)	> 381	102 (≈ 365 µM)	100 (≈ 358 µM)	200	150 (≈ 537 µM)	30 (≈ 107 µM)	25 (≈ 89.5 µM)	70 (≈ 251 µM)	150 (≈ 537 µM)	MIC [3]: 300 µg/mL (≈ 1070 µM); MIC [5]: 50 µg/mL (≈ 179 µM); MIC [17]: 2 µg/mL (≈ 7.16 µM); MIC [24]: > 400 µg/mL; IC50 [25]: > 253 µg/mL
Nc1ncnc2c1ncn2CC(O)C(=O)OCCO (stereo not drawn)	> 400	> 400	70 (≈ 262 µM)	3 (≈ 11.2 µM)	> 400	70 (≈ 262 µM)	> 400	> 400	> 400	70 (≈ 262 µM)	30 (≈ 112 µM)	> 400	> 400	100 (≈ 374 µM)	> 400	> 400	150 (≈ 561 µM)	30 (≈ 112 µM)	> 200	> 200	MIC [3]: > 400 µg/mL; MIC [5]: 200 µg/mL (≈ 748 µM); MIC [17]: 30 µg/mL (≈ 112 µM); MIC [24]: > 400 µg/mL; IC50 [25]: > 314 µg/mL
Nc1ncnc2c1ncn2C[C@H](O)CO [(S)-DHPA]	> 400	> 400	15 (≈ 71.7 µM)	4 (≈ 19.1 µM)	> 400	30 (≈ 143 µM)	> 400	> 400	> 400	30 (≈ 143 µM)	15 (≈ 71.7 µM)	> 400	> 400	150 (≈ 717 µM)	> 400	> 400	200 (≈ 956 µM)	30 (≈ 143 µM)	20 (≈ 95.6 µM)	200 (≈ 956 µM)	MIC [3]: > 400 µg/mL; MIC [5]: 50 µg/mL (≈ 239 µM); MIC [17]: 20 µg/mL (≈ 95.6 µM); MIC [24]: > 400 µg/mL; IC50 [25]: > 326 µg/mL
COC(=O)C(O)Cn1cnc2c(N)ncnc21 (stereo not drawn)	300 (≈ 1260 µM)	150 (≈ 632 µM)	30 (≈ 126 µM)	3 (≈ 12.6 µM)	> 400	70 (≈ 295 µM)	> 400	> 400	> 400	7 (≈ 29.5 µM)	3 (≈ 12.6 µM)	> 400	350 (≈ 1480 µM)	1 (≈ 4.22 µM)	> 400	> 400	> 400	40 (≈ 169 µM)	20 (≈ 84.3 µM)	200 (≈ 843 µM)	MIC [26]: > 400 µg/mL; MIC [24]: > 400 µg/mL; IC50 [25]: > 400 µg/mL
CCCOC(=O)C(O)Cn1cnc2c(N)ncnc21 (stereo not drawn)	> 400	300 (≈ 1130 µM)	10 (≈ 37.7 µM)	3 (≈ 11.3 µM)	> 400	50 (≈ 188 µM)	> 400	100	> 100	3 (≈ 11.3 µM)	1 (≈ 3.77 µM)	> 400	168 (≈ 633 µM)	2 (≈ 7.54 µM)	> 400	> 200	150 (≈ 565 µM)	100 (≈ 377 µM)	100 (≈ 377 µM)	200 (≈ 754 µM)	MIC [3]: > 400 µg/mL; MIC [5]: 200 µg/mL (≈ 754 µM); MIC [17]: 7 µg/mL (≈ 26.4 µM); MIC [24]: > 400 µg/mL; IC50 [25]: > 276 µg/mL
